High-throughput results (PubChem BioAssay)
Rows were chosen to be rich in hits. Some 2.6% of all compounds tested hit in one or more screens of this group.
SENP8 block-1 = SENP8 protease inhibitors, primary screen, biochemical, luminescence. inhibition, % at 10 µM. Sentrin-specific protease 8 (Homo sapiens), Q96LD8. purified SENP8, Z-RLRGG-aminoluciferin cleavage. 330,000 tested, 1.2% active; in the data active = inhibition above about 50%
SENP7 block = SENP7 protease inhibitors, primary screen, biochemical, luminescence, uHTS | inhibition, % at 5 µM | recombinant SENP7, Z-RLRGG-aminoluciferin luminescence, 40 min | AID 434973, 2010 | Sentrin-specific protease 7 (Homo sapiens), Q9BQF6 | 330,000 tested, 1.5% active;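 active = inhibition above about 50% at the single test dose, limit read from the data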;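 note: plate controls were DMSO with enzyme for no effect and no enzyme buffer wells for full effect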
SENP1 inh = human SENP1 catalytic domain inhibitors, primary screen, biochemical, FRET, uHTS; Sentrin-specific protease 1 (Homo sapiens), Q9P0U3; recombinant SENP1 catalytic domain, CyPet-SUMO1-YPet FRET cleavage; inhibition, % at 10 µM; 360,000 tested, 0.21% active; AID 624204, 2012;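 active = inhibition at least 30% at 10 µM, raw YFP signal under a set limit, fluorescence ratio 0.5 to 1.5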;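 note: 0% = enzyme with DMSO and 100% = no enzyme wells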
Target sequence (Q9P0U3 419-644 limits assumed): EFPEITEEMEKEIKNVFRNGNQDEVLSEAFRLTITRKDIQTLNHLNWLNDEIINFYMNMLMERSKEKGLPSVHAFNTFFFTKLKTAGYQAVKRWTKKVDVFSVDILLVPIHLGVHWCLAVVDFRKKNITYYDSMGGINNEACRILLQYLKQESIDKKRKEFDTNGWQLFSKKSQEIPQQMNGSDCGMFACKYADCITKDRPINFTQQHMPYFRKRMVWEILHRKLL
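material = recombinant human SENP1 catalytic domain, His6-tagged | quantity = 20 pM enzyme | reagent = 25 nM SUMO1 FRET substrate | compound dosing = 10 µM single point, 0.5% DMSO | timing = 50 min enzyme reaction, room temperature, light-protected | detection = FRET, CFP and YFP emission | control set = no-enzyme low, enzyme-DMSO high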
Platelet DG rel = inhibitors of platelet dense granule secretion, primary screen, cell-based, MLPCN, human platelets; inhibition, %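 (compounds screened at 7.5 µM in platelet-rich plasma)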; AID 1663, 2009; 300,000 tested, 0.22% active; human platelet-rich plasma, SFLLRN dense granule ATP release, luminescence;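 active = mean replicate score, as percent of positive control, at or above 50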
SENP8 block-2 = human SENP8 protease inhibitors, primary screen, biochemical, fluorescence, Nedd8 protein substrate, uHTS | AID 602440, 2012 | inhibition, % at 20 µM | Sentrin-specific protease 8 (Homo sapiens), Q96LD8 | recombinant SENP8 | 360,000 tested, 0.64% active; in the data active = inhibition mostly above about 40%, no sharp cut-off; inactive = mostly below about 27%
SENP6 block = SENP6 protease inhibitors, primary screen, biochemical, luminescence, uHTS. Recombinant SENP6 catalytic domain, aminoluciferin luminescence. inhibition, % at 10 µM. AID 2599, 2010. 330,000 tested, 1.8% active;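 active = inhibition above about 50% at the single tested dose, limit read from the data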;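 note: plate controls were DMSO wells with enzyme for no effect and DMSO wells lacking enzyme for full effect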
Target sequence (Q9GZR1 628-1112 limits assumed): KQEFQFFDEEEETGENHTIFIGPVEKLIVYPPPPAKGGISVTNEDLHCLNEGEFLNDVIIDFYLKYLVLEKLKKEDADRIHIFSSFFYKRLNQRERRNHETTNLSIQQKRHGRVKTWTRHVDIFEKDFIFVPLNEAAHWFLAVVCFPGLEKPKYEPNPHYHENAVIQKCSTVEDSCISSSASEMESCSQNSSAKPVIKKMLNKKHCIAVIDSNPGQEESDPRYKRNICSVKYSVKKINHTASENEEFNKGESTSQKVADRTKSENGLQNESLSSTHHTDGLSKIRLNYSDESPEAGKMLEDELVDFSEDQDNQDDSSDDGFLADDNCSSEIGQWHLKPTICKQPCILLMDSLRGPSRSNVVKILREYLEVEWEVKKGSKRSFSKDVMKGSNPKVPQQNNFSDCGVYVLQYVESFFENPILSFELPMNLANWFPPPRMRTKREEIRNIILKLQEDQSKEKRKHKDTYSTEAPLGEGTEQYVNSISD
* marks the source's active call; other numbers are inactive results; x = not tested or not shown; ! = a repeat was not active.

SMILES | SENP8 block-1 | SENP7 block | SENP1 inh | Platelet DG rel | SENP8 block-2 | SENP6 block
CC(=NCCc1ccccc1)c1c(O)[nH]c(=O)[nH]c1=O | -3.4 | 4.2 | -0.5 | 29.6 | 9.0 | -19.6
CCC(=NCCc1ccccc1)c1c(O)[nH]c(=O)[nH]c1=O | 6.7 | 7.5 | 1.2 | 73.2* | 13.7 | 11.0
O=[N+]([O-])c1ccc(NCCO)c2ncccc12 | 8.7 | 10.4 | -18.3 | -10.1 | 27.2 | 10.5
COC(=O)C1=C(c2c(C)noc2C)C[C@@H]2CC[C@H]1N2C(=O)NC1Cc2ccccc2C1 | -5.9 | -10.9 | 1.6 | x | 4.5 | -24.0
COc1ccc(CN2C(=O)NC(=O)/C(=C\c3ccco3)C2=O)cc1 | -11.9 | -10.7 | -11.8 | 2.1 | -2.9 | -2.9
CC(=O)Nc1ccc(OC(=O)N(C)c2ccccc2)cc1 | 0.9 | 0.3 | -1.6 | 53.0* | 14.6 | 10.6
CCOc1ccc2nc(N=Nc3c(O)[nH]c(=O)[nH]c3=O)sc2c1 | 2.5 | -1.8 | 3.1 | 3.6 | 44.9* | -0.4
CC(=O)c1ccc2c(c1)C1C(Cl)C(Sc3ccccc3[N+](=O)[O-])CC1C(C(=O)O)N2 (stereo not drawn) | x | x | 1.4 | x | 77.7* | x
CCCCCN1C(=O)c2ccccc2[C@@]2(C(=O)OCC)Cc3cc(OC)ccc3[C@@H]12 | x | x | -0.7 | x | 9.2 | x
CC[n+]1c(-c2ccccc2)c2cc(N)ccc2c2ccc(N)cc21 | x | x | 45.1 | x | 96.9* | x
O=c1cccc2n1CC1CC2CN(Cc2cccc(Cl)c2Cl)C1 (stereo not drawn) | -4.9 | 0.2 | -3.1 | 3.8 | 5.3 | -11.6
CC1C(=O)OC2CCN3CC4OC4(COC(=O)C(C)(O)C1(C)O)C23 (stereo not drawn) | x | x | -0.3 | x | 3.7 | x
CC(=O)CC(c1ccccc1[N+](=O)[O-])c1c(O)c2ccccc2oc1=O (stereo not drawn) | -2.9 | 4.3 | -0.9 | -6.1 | 10.0 | -11.6
Cc1cc(C)n(-c2ccc(NN=C(C#N)C#N)cc2)n1 | 90.0* | 89.7* | -3.9 | 1.5 | 22.5 | 91.8*
CCn1nc(/C=C/c2ccccc2)nc2c(=O)n(C)c(=O)nc1-2 | 96.2* | 96.2* | 20.3 | -8.6 | 72.8* | 88.8*
Cc1ccc(/C=C2\C(=O)NC(=S)N(c3ccc(F)cc3)C2=O)o1 | -4.0 | 4.0 | -11.6 | 3.6 | -1.7 | 14.5
O=C1CN(O)C(c2ccccc2)=c2cc(Cl)ccc2=N1 | 6.9 | -2.3 | 3.1 | 7.8 | 4.7 | 11.7
CN=C(SCC(=O)c1cccc(Cl)c1)c1c(O)n(C)c(=O)n(C)c1=O | -3.2 | 4.3 | 2.3 | -0.4 | 2.5 | -7.3
CC(C)NC(C)C(=O)C12CC3CC(CC(C3)C1)C2 (stereo not drawn) | 8.9 | -1.6 | 2.0 | 6.9 | 10.5 | -8.2
CCN1/C(=C\C=C\C2=[N+](CC)c3ccccc3C2(C)C)C(C)(C)c2ccccc21 | 24.6 | 16.6 | 64.1* | 16.3 | 18.4 | 6.7
CCN(CC)c1ccc(/C=C/[N+](=O)[O-])cc1 | -1.7 | 2.9 | 32.2* | 2.6 | 6.4 | -28.8
COc1cc(/C=C/[N+](=O)[O-])ccc1O | 4.1 | -3.7 | 2.7 | -2.3 | 16.9 | -4.9
COC(=O)Cn1cc(C=C2C(=O)NC(=O)NC2=O)c2ccccc21 | -7.9 | -19.7 | 0.8 | -15.0 | 28.8 | -2.1
CC(C)(C#CCCCCC#CC(C)(C)[N+](C)(C)C)[N+](C)(C)C | -4.8 | -0.8 | x | 14.0 | x | 0.1
CCNc1nc(Cl)nc(NC(C)C)n1 | 3.4 | 1.8 | -0.4 | 55.9* | 11.2 | 8.1
SMILES | SENP8 block-1 | SENP7 block | SENP1 inh | Platelet DG rel | SENP8 block-2 | SENP6 block
Cc1cc(N2C(=O)C3CCCN3C2c2sccc2C)no1 (stereo not drawn) | -0.3 | 1.2 | 2.0 | -2.4 | 13.1 | -1.0
COc1ccc(-n2c(/C=C/c3ccc(O)cc3)nc3ccccc3c2=O)cc1 | -8.7 | -16.0 | -20.5 | -3.3 | -210.9 | -3.0
CCN(CC)c1ccc(/C=C2\C(=O)NC(=S)N(C)C2=O)o1 | 18.9 | 10.2 | 86.2* | 15.9 | 30.4 | 42.1
O=[N+]([O-])c1ccc(NC2CCCC2)c2ccncc12 | 15.1 | 19.4 | -50.1 | -11.4 | 47.1* | 39.7
CC=C(CC)C1(CC)C(=O)NC(=S)NC1=O | x | x | 0.7 | x | 5.0 | x
Cc1cc(C)cc(N2C(=O)/C(=C\c3ccc(N4CCN(C)CC4)o3)C(=O)NC2=S)c1 | 0.6 | -6.3 | 75.7* | -2.2 | 27.6 | 5.2
CN1C(=O)C(=Cc2ccc(N3CCCCC3)o2)C(=O)N(C)C1=S | 1.0 | 11.3 | 88.2* | 4.5 | 43.2* | -14.9
COc1c(C=C2C(=O)NC(=O)NC2=O)c(CCN(C)C(=O)c2ccccc2)cc2c1OCO2 | -11.9 | 4.0 | 1.1 | 8.5 | 44.1* | -13.8
CCn1nc(-c2cccs2)nc2c(=O)n(C)c(=O)nc1-2 | x | x | 44.4* | x | 80.5* | x
O=C(O)[C@H]1C[C@@H]1[C@H](NP(=O)(c1ccccc1)c1ccccc1)c1ccccc1 | -2.5 | -5.7 | 1.5 | -4.7 | 8.1 | -7.3
COc1ccc(CN2C(=O)NC(=O)/C(=C/c3ccc([N+](=O)[O-])s3)C2=O)cc1 | 10.5 | 3.3 | -0.8 | 2.3 | 42.9* | 33.7
O=C1NC(=O)N(Cc2ccc(F)cc2)C(=O)/C1=C\c1ccc([N+](=O)[O-])s1 | 17.9 | 4.2 | 3.6 | 4.9 | 50.4* | 31.9
CC1=C(N2CC2)C(=O)C(CO)=C(N2CC2)C1=O | x | x | 1.9 | x | 63.1* | x
COC(=O)C1=C(c2cccc(OCc3ccccc3)c2)C[C@@H]2CC[C@H]1N2C(=O)NCc1ccccc1C(F)(F)F | -0.5 | -8.9 | -2.9 | x | 17.2 | 4.0
CCOC(=O)c1sc(N=Nc2c(O)[nH]c(=O)[nH]c2=O)c(C(=O)OCC)c1C | 2.0 | -12.8 | x | -2.9 | x | -13.3
Oc1ccc2c3c1O[C@H]1[C@@H](O)CC[C@@]4(O)[C@@H](C2)N(CC2CCC2)CC[C@]314 | 7.7 | -4.4 | 32.8*! | 1.5 | -4.8 | -12.0
CCN(CC)c1ccc(C=C2C(=O)N(C)C(=S)N(C)C2=O)o1 | 4.0 | 4.8 | 87.0* | 10.8 | 18.2 | 3.4
O=C(NC(=S)N1C[C@H]2C[C@H](C1)c1cccc(=O)n1C2)c1ccc(Cl)cc1Cl | -5.3 | -3.2 | 1.2 | -0.2 | 4.7 | -5.3
C=CCN1CC[C@]23c4c5ccc(O)c4OC2[C@H](O)CC[C@@]3(O)[C@H]1C5 (stereo partly drawn) | 2.5 | 1.5 | -1.9 | x | 4.0 | 0.6
CCOC(=O)[C@]12Cc3cc(C)ccc3[C@H]1N(C(C)C)C(=O)c1ccccc12 | x | x | 0.4 | x | -0.7 | x
